ChEMBL document CHEMBL1136008, “Novel tricyclic poly(ADP-ribose) polymerase-1 inhibitors with potent anticancer chemopotentiating activity: design, synthesis, and X-ray cocrystal structure” (J Med Chem, 2002)

Experiments:
A549 [1] = test: (§1) Cytotoxicity potentiation of Topotecan in human lung carcinoma A549 cells by the compound as potentiation factor at 50% growth inhibition; assay type: functional
How it was run: (§2)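 Cells were seeded 16–24 h before treatment, then exposed continuously for 5 days to increasing concentrations of temozolomide or topotecan, with or without 0.4 μM PARP-1 inhibitor. Final DMSO was 1%. Relative cell number was measured by SRB assay. Growth IC50 values came from point-to-point analysis of growth curves. PF50 = IC50 of cytotoxic agent alone / IC50 with inhibitor. Data are mean ± SEM of three independent experiments.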

[2] = target: T1, Poly [ADP-ribose] polymerase 1 (Homo sapiens, UniProt P09874)
LoVo [3] = test: Cytotoxic potentiation of Topotecan (TP) by the compound in human colorectal carcinoma LoVo cell line; assay type: functional, cell-based; how it was run: as §2
A549 [4] = test: as §1; assay type: functional; how it was run: as §2; remark: listed apart in the source
SW-620 [5] = test: Cytotoxic potentiation of Topotecan (TP) by the compound in human colon carcinoma SW620 cell line; assay type: functional, cell-based; how it was run: as §2
[6] = target: T1, Poly [ADP-ribose] polymerase 1; remark: listed apart in the source
A549 [7] = test: Cytotoxic potentiation of Topotecan (TP) by the compound in human lung carcinoma A549 cell line; assay type: functional, cell-based; how it was run: as §2
LoVo [8] = test: Cytotoxic potentiation of Tomozolomide (TM) by the compound in human colorectal carcinoma LoVo cell line; assay type: functional, cell-based; how it was run: as §2
SW-620 [9] = test: Cytotoxicity potentiation of Topotecan in human lung carcinoma SW620 cell line by the compound as potentiation factor at 50% growth inhibition; assay type: functional; conditions: in the assay text read “human colon carcinoma” for “human lung carcinoma”; how it was run: as §2
LoVo [10] = test: Cytotoxic potentiation of Topotecan (TP) by the compound in (human colorectal cancer LoVo cell line; assay type: functional, cell-based; how it was run: as §2

T1 sequence (P09874 whole entry): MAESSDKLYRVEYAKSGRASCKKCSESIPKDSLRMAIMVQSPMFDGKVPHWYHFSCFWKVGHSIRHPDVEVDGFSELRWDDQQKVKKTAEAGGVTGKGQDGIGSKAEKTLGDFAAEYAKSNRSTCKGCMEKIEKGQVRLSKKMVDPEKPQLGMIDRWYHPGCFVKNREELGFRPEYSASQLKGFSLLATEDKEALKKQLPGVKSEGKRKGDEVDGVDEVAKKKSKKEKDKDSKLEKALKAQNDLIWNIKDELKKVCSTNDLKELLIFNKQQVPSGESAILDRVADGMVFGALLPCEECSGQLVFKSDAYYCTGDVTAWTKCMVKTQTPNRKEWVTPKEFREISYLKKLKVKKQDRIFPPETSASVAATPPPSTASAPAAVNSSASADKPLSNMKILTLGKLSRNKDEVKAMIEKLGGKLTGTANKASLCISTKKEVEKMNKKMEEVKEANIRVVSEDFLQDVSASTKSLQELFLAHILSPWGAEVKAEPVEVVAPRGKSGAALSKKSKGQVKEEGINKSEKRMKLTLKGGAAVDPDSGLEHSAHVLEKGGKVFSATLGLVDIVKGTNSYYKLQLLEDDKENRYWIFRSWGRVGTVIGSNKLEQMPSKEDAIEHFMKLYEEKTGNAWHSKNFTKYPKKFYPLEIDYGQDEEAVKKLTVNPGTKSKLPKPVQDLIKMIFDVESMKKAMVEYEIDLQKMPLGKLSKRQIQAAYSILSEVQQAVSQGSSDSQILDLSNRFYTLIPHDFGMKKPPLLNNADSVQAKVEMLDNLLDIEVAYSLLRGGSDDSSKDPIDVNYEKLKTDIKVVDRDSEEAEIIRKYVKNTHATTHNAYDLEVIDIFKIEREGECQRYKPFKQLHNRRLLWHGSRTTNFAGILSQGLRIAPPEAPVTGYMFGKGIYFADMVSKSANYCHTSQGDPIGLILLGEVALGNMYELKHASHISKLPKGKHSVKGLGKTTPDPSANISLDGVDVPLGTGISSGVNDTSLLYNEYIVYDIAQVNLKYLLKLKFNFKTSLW

Row | Ki [2] [nM] | SMILES | PF50 (A549 [1]) | further results
1 | – | Cn1c(-c2ccccc2)c2c3c(cccc31)C(=O)NCC2 | 1.7 | –
2 | 6 | COc1ccc(-c2[nH]c3cccc4c3c2CCNC4=O)cc1 | – | –
3 | < 5 | O=C1NCc2c(-c3ccccc3)[nH]c3cccc1c23 | – | –
4 | 8 | CN(C)Cc1cccc(-c2[nH]c3cccc4c3c2CCNC4=O)c1 | 2.1 | –
5 | 11 | N#Cc1[nH]c2cccc3c2c1CCNC3=O | – | –
6 | – | O=C1NCCc2c(-c3ccccc3)[nH]c3cccc1c23 | 1.8 | –
7 | – | CN(C)Cc1ccc(-c2[nH]c3cccc4c3c2CCNC4=O)cc1 | 2.4 | –
8 | – | O=C1NCCc2c(-c3ccc(Cn4cccc4)cc3)[nH]c3cccc1c23 | 2 | IC50 (LoVo [3]): 6.5 nM; PF50 (A549 [4]): 2; IC50 (SW-620 [5]): 1.8 nM; Ki [6]: 6 nM; IC50 (A549 [7]): 12 nM; IC50 (LoVo [8]): 76000 nM; PF50 (SW-620 [9]): 1.8
9 | < 5 | CN(C)Cc1cccc(-c2[nH]c3cccc4c3c2CNC4=O)c1 | – | –
10 | – | CN1CCc2c(-c3ccccc3)n(C)c3cccc(c23)C1=O | 1.2 | –
11 | 370 | O=C1NCCc2c(O)[nH]c3cccc1c23 | – | –
12 | 7 | Nc1cccc(-c2[nH]c3cccc4c3c2CCNC4=O)c1 | – | –
13 | – | O=C1NCCc2c[nH]c3cccc1c23 | 1.1 | –
14 | 23 | O=C1NCCc2c(C(c3ccccc3)c3ccccc3)[nH]c3cccc1c23 | – | –
15 | 8 | O=C1NCCc2c(-c3ccc[nH]3)[nH]c3cccc1c23 | – | –
16 | – | CN(C)Cc1ccc(-c2[nH]c3cccc4c3c2CNC4=O)cc1 | 2.2 | –
17 | – | O=C1NCCc2c(-c3ccc(F)cc3)[nH]c3cccc1c23 | 2.3 | –
18 | 6 | O=C1NCCc2c(-c3cccc(C(F)(F)F)c3)[nH]c3cccc1c23 | – | –
19 | – | Cn1nnc2c(C(N)=O)ncn2c1=O [TEMOZOLOMIDE] | – | IC50 (LoVo [10]; in the assay text read “Temozolomide (TM)” for “Topotecan (TP)”): 595000 nM
20 | – | CC[C@@]1(O)C(=O)OCc2c1cc1n(c2=O)Cc2cc3c(CN(C)C)c(O)ccc3nc2-1 [TOPOTECAN] | – | IC50 (SW-620 [5]): 3.2 nM; IC50 (LoVo [10]): 11.6 nM; IC50 (A549 [7]): 24 nM

Row | SMILES | Ki [2] [nM] | PF50 (A549 [1]) | further results
21 | COc1[nH]c2cccc3c2c1CCNC3=O | 10 | – | –
